10 compounds from ChEMBL document CHEMBL3124822, “Discovery of a rapidly metabolized, long-acting β(2) adrenergic receptor agonist with a short onset time incorporating a sulfone group suitable for once-daily dosing” (J Med Chem, 2014) can be followed below.

Data set [1] has as its target Beta-1 adrenergic receptor (Homo sapiens, UniProt P08588). Briefly: Agonist activity at human beta1 adrenoceptor transfected in CHO cells assessed as cyclic AMP accumulation after 45 mins by fluorescence polarization assay. The class given is cell-based. (In general: Fluorescence polarisation rises when a labelled molecule tumbles more slowly, as on binding a larger partner.)

The target of data set [2] is Beta-3 adrenergic receptor (Homo sapiens, UniProt P13945). Briefly: Agonist activity at human beta3 adrenoceptor transfected in CHO cells assessed as cyclic AMP accumulation after 45 mins by fluorescence polarization assay. The class given is cell-based.
The target of data set [3] is Beta-2 adrenergic receptor (Homo sapiens, UniProt P07550). Briefly: Agonist activity at human beta2 adrenoceptor transfected in CHO cells assessed as cyclic AMP accumulation after 45 mins by fluorescence polarization assay. It is filed as functional, cell-based.
Data set [4] relates to Cavia porcellus. Briefly: Bronchodilatory activity in guinea pig assessed as inhibition of histamine-induced bronchoconstriction administered via nebulization 2 mins prior to histamine challenge. The class given is functional. An outline of the steps: (§1)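 Conscious guinea pigs, n = 24 per group, given test agonist as a nebulized solution in dimethylacetamide–saline vehicle (2 min nebulization) before histamine (10 mM, nebulized 1.3 min) in a whole-body plethysmograph. PenH recorded for 15 min as index of airway obstruction. Dose expressed as nebulizer concentration; duration taken as time to 50% recovery.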

Data set [5] concerns Cavia porcellus. Briefly: Bronchodilatory activity in guinea pig assessed as duration of action of inhibition of histamine-induced bronchoconstriction at EC90 administered via nebulization 2 mins prior to histamine challenge. The class given is functional. The essentials: as §1
Data set [6] can be described thus: Stability of the compound in solid state. The class given is physicochemical.
Data set [7] relates to Rattus norvegicus. Briefly: Toxicity in Sprague-Dawley rat assessed as minimal irritancy in laryngeal region at 703 to 1261 ug/kg/day by 7-day snout-only inhalation assay. The class given is organism-based. Conditions: in vivo, inhaled_or_intranasal. The essentials: (§2)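 Sprague–Dawley male rats exposed snout-only to a dry powder formulation of the 4-biphenylsulfonic acid salt for 7 days at 181, 344, 703 and 1261 (μg/kg)/day (measured aerosol 5.1, 9.8, 19.9, 35.7 μg/L). Assessed clinically, with body weight, hematology, biochemistry and respiratory tract evaluation. Plasma exposure measured on day 7 as ng·h/mL.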

The subject of data set [8] is Rattus norvegicus. Briefly: Toxicity in Sprague-Dawley rat assessed as hematology at 181 to 1261 ug/kg/day by 7-day snout-only inhalation assay. It is filed as organism-based. Conditions: in vivo, inhaled_or_intranasal. The essentials: as §2
A short description of data set [9]: Plasma concentration in Sprague-Dawley rat at 1261 ug/kg/day measured on day 7 by 7-day snout-only inhalation assay. It is filed as ADME. The following applies: inhaled, 1.261 mg/kg. The essentials: as §2
For data set [10], the system named is Rattus norvegicus. Briefly: Toxicity in Sprague-Dawley rat at 181 to 1261 ug/kg/day by 7-day snout-only inhalation assay. It is filed as organism-based. Conditions: in vivo, inhaled_or_intranasal. The essentials: as §2
Data set [11] has as its system Rattus norvegicus. Briefly: Toxicity in Sprague-Dawley rat assessed as body weight change at 181 to 1261 ug/kg/day by 7-day snout-only inhalation assay. It is filed as organism-based. The following applies: in vivo, inhaled_or_intranasal. The essentials:
as §2

A short description of data set [12]: Solubility of the compound in water. It is filed as physicochemical.
Data set [13] deals with Rattus norvegicus. Briefly: Toxicity in Sprague-Dawley rat assessed as minimal irritancy in nasal cavity at 703 to 1261 ug/kg/day by 7-day snout-only inhalation assay. The class given is organism-based. Conditions: in vivo, inhaled_or_intranasal. An outline of the steps: as §2
Data set [14] deals with Salmonella typhimurium. Briefly: Genotoxicity in Salmonella typhimurium by Ames assay. The class given is toxicity, organism-based. The following applies: salmonella enterica subsp. enterica serovar typhimurium. An outline of the steps:
(§3)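 Acetate and 4-biphenylsulfonate salts screened in Ames and mouse lymphoma L5178Y assays, with and without a rat liver metabolic activation system.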

Data set [15] has as its system L5178Y. Briefly: Genotoxicity against mouse L5178Y cells in presence of rat liver metabolic activation system. The class given is toxicity, cell-based. The essentials: as §3
The nature of data set [16]: Stability of the compound in solution state. The class given is physicochemical.
In data set [17] the test system is L5178Y. Briefly: Genotoxicity against mouse L5178Y cells. It is filed as toxicity, cell-based. The essentials:
as §3

Data set [18] has as its system Salmonella typhimurium. Briefly: Genotoxicity in Salmonella typhimurium by Ames assay in presence of rat liver metabolic activation system. The class given is toxicity, organism-based. Conditions: salmonella enterica subsp. enterica serovar typhimurium. The essentials: as §3
A general note: The Ames test detects mutagens through reverse mutation in bacteria.

The nature of data set [19]: Oral absorption in Han Wistar rat at 2 mg/kg up to 7 hrs by LC-MS/MS analysis. The class given is ADME, organism-based. Also on record: dose 2 mg/kg. The following applies: in vivo, read-out: Fa. An outline of the steps:
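Rat oral absorption from hepatic portal vein plasma, corrected for systemic circulation levels, after β-glucuronidase treatment of samples (deconjugated HPV model). Expressed as h·ng/mL.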

Bounds are passed on as bounds.

Sequence of Beta-3 adrenergic receptor (P13945 whole entry): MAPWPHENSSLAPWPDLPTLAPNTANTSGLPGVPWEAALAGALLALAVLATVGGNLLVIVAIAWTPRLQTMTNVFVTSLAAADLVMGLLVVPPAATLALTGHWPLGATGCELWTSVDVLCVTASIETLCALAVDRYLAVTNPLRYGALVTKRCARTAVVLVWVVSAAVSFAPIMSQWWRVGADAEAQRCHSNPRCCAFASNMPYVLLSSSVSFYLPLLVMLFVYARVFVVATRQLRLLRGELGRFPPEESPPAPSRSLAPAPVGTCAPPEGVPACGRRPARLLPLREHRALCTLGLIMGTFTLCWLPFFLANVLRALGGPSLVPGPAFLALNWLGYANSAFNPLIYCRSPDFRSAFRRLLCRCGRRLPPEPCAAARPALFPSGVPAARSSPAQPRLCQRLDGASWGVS
Sequence of Beta-2 adrenergic receptor (P07550 whole entry): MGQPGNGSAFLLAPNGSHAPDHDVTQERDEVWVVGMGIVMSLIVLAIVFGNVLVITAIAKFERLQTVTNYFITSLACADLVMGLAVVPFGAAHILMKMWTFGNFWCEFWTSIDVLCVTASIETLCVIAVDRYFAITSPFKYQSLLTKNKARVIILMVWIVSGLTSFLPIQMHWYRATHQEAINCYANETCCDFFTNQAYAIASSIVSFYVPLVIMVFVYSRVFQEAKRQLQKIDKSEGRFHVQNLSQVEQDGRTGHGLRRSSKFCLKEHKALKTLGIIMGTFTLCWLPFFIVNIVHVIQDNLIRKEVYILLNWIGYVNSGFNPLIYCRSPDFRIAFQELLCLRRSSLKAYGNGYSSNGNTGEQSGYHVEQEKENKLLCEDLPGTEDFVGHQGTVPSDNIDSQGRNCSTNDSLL
Sequence of Beta-1 adrenergic receptor (P08588 whole entry): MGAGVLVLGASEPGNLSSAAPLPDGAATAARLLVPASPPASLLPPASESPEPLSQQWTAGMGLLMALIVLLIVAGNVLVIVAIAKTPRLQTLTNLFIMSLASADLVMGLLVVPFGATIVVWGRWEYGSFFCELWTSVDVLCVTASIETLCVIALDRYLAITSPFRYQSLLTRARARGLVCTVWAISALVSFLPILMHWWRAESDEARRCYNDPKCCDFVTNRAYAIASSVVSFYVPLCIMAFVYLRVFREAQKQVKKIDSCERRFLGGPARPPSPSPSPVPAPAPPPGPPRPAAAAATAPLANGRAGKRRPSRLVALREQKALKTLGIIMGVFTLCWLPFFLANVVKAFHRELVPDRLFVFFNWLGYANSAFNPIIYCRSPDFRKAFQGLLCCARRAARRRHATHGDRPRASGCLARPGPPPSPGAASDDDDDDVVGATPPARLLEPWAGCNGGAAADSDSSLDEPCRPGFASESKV

Turning to `O=S(=O)(c1cccc(CCCCOCCCCCCNC[C@H](O)c2ccc(O)c(CO)c2)c1)C1CC=CC1`, the EC50 was 501 nM in data set [1], 398 nM in data set [2] and 1 nM in data set [3].
Turning to `CC(=O)O.OCc1cc(C(O)CNCCCCCCOCCCCc2ccccc2)ccc1O` (configuration not stated), the EC90 in the data set on Cavia porcellus [4] came to 50000 nM. For the same compound, the Time in the data set on Cavia porcellus [5] came to 13 h.
On to `O=S(=O)(O)c1ccc(-c2ccccc2)cc1.O=S(=O)(c1cccc(CCCCOCCCCCCNC[C@H](O)c2ccc(O)c(CO)c2)c1)C1CCCC1`, for which the Stability result in [6] is recorded as “Stable”; in [16] it was “Unstable”. The Activity result with Rattus norvegicus [7], with Rattus norvegicus [8], in the data set with Rattus norvegicus [10], in the data set on Rattus norvegicus [11], in the data set with Rattus norvegicus [13] and in the data set with Salmonella typhimurium [14] was “Non-toxic” throughout. The Activity result in the data set with L5178Y [15], with L5178Y [17] and in the data set with Salmonella typhimurium [18] was “Non-toxic” throughout. The AUC in [9] was 146 ng·h/mL. In data set [12], this compound had a solubility of less than 10 µg/mL.
In the case of `CS(=O)(=O)c1ccc(CCCCOCCCCCCNC[C@H](O)c2ccc(O)c(CO)c2)cc1`, the values for the EC50 in data set [1], in [2] and in data set [3] were 6310 nM, 3980 nM and 20 nM, respectively.
On the same counts, the results for `Cc1cc(CCCCOCCCCCCNC[C@H](O)c2ccc(O)c(CO)c2)cc(S(=O)(=O)C2CCCC2)c1` are 158 nM, 316 nM and 0.501 nM.
On the same counts, the results for `O=S(=O)(c1ccc(CCCCOCCCCCCNC[C@H](O)c2ccc(O)c(CO)c2)cc1)C1CCCC1` are 1000 nM, 398 nM and 31.6 nM.
On the same counts, the results for `O=S(=O)(c1cccc(CCCCOCCCCCCNC[C@H](O)c2ccc(O)c(CO)c2)c1)C1CCCCC1` are 251 nM, 251 nM and 1.58 nM.
For the compound `O=S1(=O)CCc2ccc(CCCCOCCCCCCNC[C@H](O)c3ccc(O)c(CO)c3)cc21`, the figures for the EC50 in data set [1], in data set [2] and in data set [3] were 2000 nM, 2000 nM and 7.94 nM, respectively.
Consider `O=S1(=O)CCCc2ccc(CCCCOCCCCCCNC[C@H](O)c3ccc(O)c(CO)c3)cc21`, for which the EC50 in data set [1] was 2000 nM; in data set [2], 2510 nM; in data set [3], 39.8 nM.
For the compound `OCc1cc(C(O)CNCCCCCCOCCCCc2ccccc2)ccc1O` (configuration not stated) [SALMETEROL], the AUC at 7 h in [19] is 252 ng·h/mL.

Broadly, the EC50 is the concentration at which the effect is half-maximal. Broadly, the EC90 is the concentration needed for an effect of 90%. Broadly, the solubility is the dissolved amount per volume that the medium holds. Higher therefore signals much dissolved substance.
